ChEMBL document CHEMBL4196138, “Antiproliferative Carvotacetones from Sphaeranthus africanus” (J Nat Prod, 2018)

How the values were obtained:
HEK293 = experiment: Cytotoxicity against HEK293 cells after 72 hrs by XTT assay; assay type: cell-based; settings: Homo sapiens, HEK293, 72 h
Outline: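 HEK-293 cells in DMEM:Ham's F12 (1:1) with 2 mM L-glutamine, 10% FBS, and 1% penicillin/streptomycin at 37 °C in 5% CO2. 10 000 cells/well were treated 72 h with compounds from DMSO stocks (final DMSO 0.5%; vehicle controls). XTT plus electron coupling reagent was added and read photometrically. IC50 from a four-parameter logistic fit; mean ± SEM of six independent experiments.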

HCT-116 = experiment: Cytotoxicity against human HCT116 cells after 72 hrs by XTT assay; assay type: functional, cell-based; settings: HCT-116, 72 h
Outline: (§1)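 HCT-116 and U-251 cells grown in high-glucose DMEM with 4 mM L-glutamine, 10% FBS, and 1% penicillin/streptomycin at 37 °C in 5% CO2. 5000 cells/well were attached overnight, then treated 72 h (final DMSO 0.5%; vinblastine 0.01 μM as positive control). XTT was measured photometrically 1.5 h after addition. IC50 by four-parameter logistic fit; mean ± SEM of six independent experiments.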

CCRF-CEM = experiment: Cytotoxicity against human CCRF-CEM cells after 72 hrs by XTT assay; assay type: functional, cell-based
Outline: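 CCRF-CEM leukemia cells in RPMI 1640 with 2 mM L-glutamine, 10% FBS, and penicillin/streptomycin at 37 °C in 5% CO2. 10 000 cells/well were exposed 72 h to a concentration series (final DMSO 0.5%, vehicle control; vinblastine 0.01 μM as positive control). XTT was read photometrically after 4 h. Four-parameter logistic IC50; mean ± SEM, n = 6 independent experiments.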

MDA-MB-231 = experiment: Cytotoxicity against human MDA-MB-231 cells after 72 hrs by XTT assay; assay type: functional, cell-based; settings: MDA-MB-231, 72 h
Outline: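 MDA-MB-231 breast cancer cells kept in RPMI 1640 with 2 mM L-glutamine, 10% FBS, and penicillin/streptomycin at 37 °C in 5% CO2. 5000 cells/well were grown overnight, then exposed 72 h to compounds (final DMSO 0.5%, vehicle control; vinblastine 0.01 μM as positive control). Photometric XTT readout after 1.5 h. Four-parameter logistic IC50; six independent experiments, mean ± SEM.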

U-251 = experiment: Cytotoxicity against human U251 cells after 72 hrs by XTT assay; assay type: functional, cell-based; settings: U-251, 72 h; outline: as §1

| SMILES | IC50 (HEK293) | IC50 (HCT-116) | IC50 (CCRF-CEM) | IC50 (MDA-MB-231) | IC50 (U-251) |
| --- | --- | --- | --- | --- | --- |
| CC[C@]1(O)C[C@@H]2CN(CCc3c([nH]c4ccccc34)[C@@](C(=O)OC)(c3cc4c(cc3OC)N(C)[C@H]3[C@@](O)(C(=O)OC)[C@H](OC(C)=O)[C@]5(CC)C=CCN6CC[C@]43[C@@H]65)C2)C1 [VINBLASTINE] | 27 nM | 8.7 nM | – | – | – |
| C/C=C(/C)C(=O)O[C@@H]1C=C(CO)C(=O)[C@@H](OC(=O)[C@](C)(O)[C@@H](C)Cl)[C@@H]1C(C)C | 2800 nM | 2900 nM | 600 nM | 1500 nM | 2100 nM |
| C/C=C(/C)C(=O)O[C@@H]1C=C(CO)C(=O)[C@@H](OC(=O)[C@]2(C)O[C@@H]2C)[C@@H]1C(C)C | 3000 nM | 2600 nM | 1200 nM | 2000 nM | 2900 nM |
| C/C=C(/C)C(=O)O[C@@H]1C(=O)C(CO)=C[C@@H](OC(=O)/C(C)=C/C)[C@H]1C(C)C | 3000 nM | 2500 nM | 1300 nM | 2000 nM | 2100 nM |
| C/C=C(/C)C(=O)O[C@@H]1C=C(CO)C(=O)[C@@H](O)[C@@H]1C(C)C | 5500 nM | 9500 nM | 1500 nM | 6500 nM | 4300 nM |
| C/C=C(/C)C(=O)O[C@@H]1C(=O)C(CO)=C[C@@H](OC(=O)/C(C)=C\C)[C@H]1C(C)C | 2500 nM | 3900 nM | 800 nM | 1800 nM | 3000 nM |
